Test results: ChEMBL document CHEMBL4373735, “N-alkyl-hydroxybenzoyl anilide hydroxamates as dual inhibitors of HDAC and HSP90, downregulating IFN-γ induced PD-L1 expression” (Eur J Med Chem, 2020)
Activity calls are given as the source filed them. The rule behind the calls is not given here.

Legend:
[1] = tested on: HCT-116; assay: cells; format: functional; conditions: Homo sapiens, HCT-116, 48 h
[2] = target: Histone deacetylase; format: cell-based, Homo sapiens; conditions: hela
[3] = target: Heat shock protein HSP 90-alpha (Homo sapiens, UniProt P07900); assay: Inhibition of FITC-geldanamycin binding to recombinant human full-length C-terminal His-tagged HSP90alpha expressed in Escherichia coli after 3 hrs by fluorescence polarization assay
[4] = target: Histone deacetylase 1 (Homo sapiens, UniProt Q13547); assay: Inhibition of recombinant full length human FLAG/His-tagged HDAC1 (1 to 482 residues) expressed in baculovirus infected insect cells using RHK-K(Ac)-AMC as substrate measured after 60 mins by fluorimetric assay
Sequence of Histone deacetylase 1 (Q13547 whole entry, the tested form may be a part, canonical isoform): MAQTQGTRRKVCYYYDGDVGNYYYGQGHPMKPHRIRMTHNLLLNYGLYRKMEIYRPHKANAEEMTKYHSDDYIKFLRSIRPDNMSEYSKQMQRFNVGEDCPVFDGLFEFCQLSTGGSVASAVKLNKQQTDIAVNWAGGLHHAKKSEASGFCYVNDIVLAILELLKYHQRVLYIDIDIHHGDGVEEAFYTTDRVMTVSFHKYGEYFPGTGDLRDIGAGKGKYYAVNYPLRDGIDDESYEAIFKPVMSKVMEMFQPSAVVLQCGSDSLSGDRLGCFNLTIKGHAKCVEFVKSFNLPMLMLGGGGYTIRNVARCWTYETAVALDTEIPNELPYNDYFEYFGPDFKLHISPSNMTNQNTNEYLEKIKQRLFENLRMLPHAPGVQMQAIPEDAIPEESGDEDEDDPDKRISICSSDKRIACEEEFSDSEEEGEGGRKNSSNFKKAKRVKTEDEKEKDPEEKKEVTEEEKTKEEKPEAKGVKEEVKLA
Method in brief: (§1)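 Isoform assays run by an outside contractor. […] Trichostatin A tested in parallel the same way as control.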

[5] = target: Histone deacetylase 2 (Homo sapiens, UniProt Q92769); assay: Inhibition of recombinant human GST-tagged HDAC2 (1 to 488 residues) expressed in baculovirus infected sf21 cells using RHK-K(Ac)-AMC as substrate after 60 mins by fluorimetry assay
Sequence of Histone deacetylase 2 (Q92769 whole entry, the tested form may be a part): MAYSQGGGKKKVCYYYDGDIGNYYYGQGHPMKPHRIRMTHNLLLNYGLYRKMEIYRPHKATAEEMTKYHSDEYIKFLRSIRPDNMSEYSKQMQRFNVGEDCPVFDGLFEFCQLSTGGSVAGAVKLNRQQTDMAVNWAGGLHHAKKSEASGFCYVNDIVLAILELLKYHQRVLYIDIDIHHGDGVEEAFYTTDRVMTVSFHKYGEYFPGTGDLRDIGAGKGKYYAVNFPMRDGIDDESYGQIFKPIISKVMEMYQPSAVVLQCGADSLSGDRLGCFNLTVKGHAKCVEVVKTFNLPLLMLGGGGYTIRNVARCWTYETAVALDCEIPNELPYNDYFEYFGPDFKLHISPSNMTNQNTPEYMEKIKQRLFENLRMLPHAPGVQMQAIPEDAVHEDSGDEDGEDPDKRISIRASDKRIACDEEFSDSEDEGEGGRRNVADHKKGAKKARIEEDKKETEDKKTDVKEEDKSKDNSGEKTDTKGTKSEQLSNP
Method in brief: as §1

[6] = target: Histone deacetylase 4 (Homo sapiens, UniProt P56524); assay: Inhibition of recombinant N-terminal GST-tagged and C-terminal His-tagged human HDAC4 expressed in baculovirus infected insect cells using RHK-K(Ac)-AMC as substrate after 60 mins by fluorimetry analysis
Method in brief: as §1

[7] = target: Histone deacetylase 5 (Homo sapiens, UniProt Q9UQL6); assay: Inhibition of recombinant human C-terminal His-fusion tagged HDAC5 (657 to 1123 residues) expressed in baculovirus infected insect cells using Boc-K(Ac)-AMC as substrate after 60 mins by fluorimetry analysis
Sequence of Histone deacetylase 5 (Q9UQL6 whole entry, the tested form may be a part): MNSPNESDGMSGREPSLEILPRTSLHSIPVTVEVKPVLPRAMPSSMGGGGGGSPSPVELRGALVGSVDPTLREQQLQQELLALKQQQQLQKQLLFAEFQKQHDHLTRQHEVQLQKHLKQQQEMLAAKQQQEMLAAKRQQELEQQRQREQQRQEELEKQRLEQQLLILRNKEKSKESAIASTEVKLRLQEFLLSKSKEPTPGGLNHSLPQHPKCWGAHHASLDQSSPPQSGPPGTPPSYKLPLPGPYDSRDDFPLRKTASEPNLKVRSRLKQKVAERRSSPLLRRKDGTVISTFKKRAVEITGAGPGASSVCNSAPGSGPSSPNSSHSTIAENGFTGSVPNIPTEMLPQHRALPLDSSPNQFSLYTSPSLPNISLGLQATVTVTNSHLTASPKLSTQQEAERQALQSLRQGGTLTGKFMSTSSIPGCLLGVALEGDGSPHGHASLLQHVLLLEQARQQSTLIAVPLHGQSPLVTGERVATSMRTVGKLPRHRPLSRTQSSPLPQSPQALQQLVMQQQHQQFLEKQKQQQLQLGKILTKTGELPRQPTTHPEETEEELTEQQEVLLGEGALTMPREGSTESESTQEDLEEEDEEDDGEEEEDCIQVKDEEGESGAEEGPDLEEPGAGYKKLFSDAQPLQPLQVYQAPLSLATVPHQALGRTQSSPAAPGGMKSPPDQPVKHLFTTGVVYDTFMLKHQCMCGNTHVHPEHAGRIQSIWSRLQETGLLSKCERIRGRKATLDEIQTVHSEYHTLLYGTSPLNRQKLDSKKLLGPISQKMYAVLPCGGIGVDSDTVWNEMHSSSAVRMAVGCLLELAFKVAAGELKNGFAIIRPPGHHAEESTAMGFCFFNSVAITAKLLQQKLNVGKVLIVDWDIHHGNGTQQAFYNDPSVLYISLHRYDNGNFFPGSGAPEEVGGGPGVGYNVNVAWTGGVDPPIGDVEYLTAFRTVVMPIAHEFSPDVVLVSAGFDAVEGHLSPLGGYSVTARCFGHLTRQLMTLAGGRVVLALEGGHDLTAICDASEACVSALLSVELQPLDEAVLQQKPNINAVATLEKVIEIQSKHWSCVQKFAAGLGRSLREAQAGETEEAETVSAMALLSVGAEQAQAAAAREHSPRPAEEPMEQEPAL
Method in brief: as §1

[8] = target: Protein deacetylase HDAC6 (Homo sapiens, UniProt Q9UBN7); assay: Inhibition of recombinant human N-terminal GST-tagged HDAC6 (1 to 1125 residues) expressed in baculovirus infected insect cells using RHK-K(Ac)-AMC as substrate after 90 mins by fluorimetry analysis
Sequence of Protein deacetylase HDAC6 (Q9UBN7 whole entry, the tested form may be a part): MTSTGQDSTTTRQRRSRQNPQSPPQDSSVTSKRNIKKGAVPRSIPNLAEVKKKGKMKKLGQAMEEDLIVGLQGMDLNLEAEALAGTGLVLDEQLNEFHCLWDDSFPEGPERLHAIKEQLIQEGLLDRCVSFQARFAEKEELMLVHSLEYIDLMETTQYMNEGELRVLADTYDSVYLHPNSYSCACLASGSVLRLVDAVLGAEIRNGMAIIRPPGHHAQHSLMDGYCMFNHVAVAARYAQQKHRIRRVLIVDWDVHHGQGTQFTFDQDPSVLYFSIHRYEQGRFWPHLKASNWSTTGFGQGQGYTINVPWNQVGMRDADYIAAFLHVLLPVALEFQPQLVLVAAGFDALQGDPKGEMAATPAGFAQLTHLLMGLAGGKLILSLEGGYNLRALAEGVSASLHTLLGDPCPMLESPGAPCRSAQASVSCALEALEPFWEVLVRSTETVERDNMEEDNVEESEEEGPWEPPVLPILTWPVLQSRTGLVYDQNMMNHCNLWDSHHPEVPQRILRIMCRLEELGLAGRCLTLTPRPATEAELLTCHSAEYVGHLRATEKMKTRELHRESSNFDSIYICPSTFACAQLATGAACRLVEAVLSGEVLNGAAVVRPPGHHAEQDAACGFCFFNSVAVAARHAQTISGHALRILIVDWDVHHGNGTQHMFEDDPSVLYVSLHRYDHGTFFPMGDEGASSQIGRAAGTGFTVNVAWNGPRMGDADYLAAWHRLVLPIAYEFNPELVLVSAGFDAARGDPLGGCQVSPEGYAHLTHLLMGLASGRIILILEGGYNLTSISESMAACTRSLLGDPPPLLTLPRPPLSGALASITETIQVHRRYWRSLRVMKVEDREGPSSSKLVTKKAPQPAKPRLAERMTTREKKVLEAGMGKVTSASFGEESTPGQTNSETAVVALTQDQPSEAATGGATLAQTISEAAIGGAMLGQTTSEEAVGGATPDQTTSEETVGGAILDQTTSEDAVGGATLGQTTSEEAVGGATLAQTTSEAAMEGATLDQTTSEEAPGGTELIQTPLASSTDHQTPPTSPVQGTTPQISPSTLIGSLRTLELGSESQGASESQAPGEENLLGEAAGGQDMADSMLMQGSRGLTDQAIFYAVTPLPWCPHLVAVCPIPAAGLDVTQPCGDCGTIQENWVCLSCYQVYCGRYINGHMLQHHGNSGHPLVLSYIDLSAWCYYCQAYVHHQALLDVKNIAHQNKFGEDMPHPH
Method in brief: as §1

[9] = target: Histone deacetylase 8 (Homo sapiens, UniProt Q9BY41); assay: Inhibition of recombinant C-terminal His-fusion tagged and N-terminal Streptavidin2-tagged human HDAC8 (1 to 377 residues) expressed in insect cells using RHK-K(Ac)-AMC as substrate after 60 mins by fluorescence assay
Method in brief: as §1

[10] = target: Histone deacetylase 9 (Homo sapiens, UniProt Q9UKV0); assay: Inhibition of human HDAC9 using (Boc-Lys(trifluoroacetyl)-AMC) as substrate by fluorescence assay
Sequence of Histone deacetylase 9 (Q9UKV0 whole entry): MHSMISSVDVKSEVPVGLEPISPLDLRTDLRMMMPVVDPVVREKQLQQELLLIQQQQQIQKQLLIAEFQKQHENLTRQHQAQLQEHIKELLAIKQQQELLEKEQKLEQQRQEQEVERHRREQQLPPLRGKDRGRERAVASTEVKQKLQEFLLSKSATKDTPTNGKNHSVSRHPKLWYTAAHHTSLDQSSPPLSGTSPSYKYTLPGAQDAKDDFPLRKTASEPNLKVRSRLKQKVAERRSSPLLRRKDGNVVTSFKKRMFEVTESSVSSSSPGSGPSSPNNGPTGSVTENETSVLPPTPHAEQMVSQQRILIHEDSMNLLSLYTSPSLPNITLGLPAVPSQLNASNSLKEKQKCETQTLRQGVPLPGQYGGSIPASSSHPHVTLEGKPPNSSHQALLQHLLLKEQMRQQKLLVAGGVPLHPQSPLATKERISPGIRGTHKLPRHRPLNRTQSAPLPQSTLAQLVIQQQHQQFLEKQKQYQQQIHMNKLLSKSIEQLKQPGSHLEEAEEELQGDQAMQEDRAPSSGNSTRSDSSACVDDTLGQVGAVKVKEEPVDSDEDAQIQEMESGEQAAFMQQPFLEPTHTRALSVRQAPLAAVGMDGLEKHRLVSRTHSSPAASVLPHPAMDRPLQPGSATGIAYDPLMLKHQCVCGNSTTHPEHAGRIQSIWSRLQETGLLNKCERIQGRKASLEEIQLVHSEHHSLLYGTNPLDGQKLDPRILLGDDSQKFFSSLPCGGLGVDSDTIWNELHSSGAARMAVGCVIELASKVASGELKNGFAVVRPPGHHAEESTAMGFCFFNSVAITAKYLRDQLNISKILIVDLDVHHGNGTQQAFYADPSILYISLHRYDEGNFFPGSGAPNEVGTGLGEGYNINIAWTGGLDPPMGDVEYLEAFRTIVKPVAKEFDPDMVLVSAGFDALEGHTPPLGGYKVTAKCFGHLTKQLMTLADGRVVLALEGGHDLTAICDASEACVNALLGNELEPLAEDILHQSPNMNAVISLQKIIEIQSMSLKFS
Method in brief: as §1

[11] = target: Polyamine deacetylase HDAC10 (Homo sapiens, UniProt Q969S8); assay: Inhibition of human HDAC10 using fluorescent-labelled p53 residues 379 to 382 (RHKKAc) peptide as substrate by fluorescence assay
Sequence of Polyamine deacetylase HDAC10 (Q969S8 whole entry, the tested form may be a part): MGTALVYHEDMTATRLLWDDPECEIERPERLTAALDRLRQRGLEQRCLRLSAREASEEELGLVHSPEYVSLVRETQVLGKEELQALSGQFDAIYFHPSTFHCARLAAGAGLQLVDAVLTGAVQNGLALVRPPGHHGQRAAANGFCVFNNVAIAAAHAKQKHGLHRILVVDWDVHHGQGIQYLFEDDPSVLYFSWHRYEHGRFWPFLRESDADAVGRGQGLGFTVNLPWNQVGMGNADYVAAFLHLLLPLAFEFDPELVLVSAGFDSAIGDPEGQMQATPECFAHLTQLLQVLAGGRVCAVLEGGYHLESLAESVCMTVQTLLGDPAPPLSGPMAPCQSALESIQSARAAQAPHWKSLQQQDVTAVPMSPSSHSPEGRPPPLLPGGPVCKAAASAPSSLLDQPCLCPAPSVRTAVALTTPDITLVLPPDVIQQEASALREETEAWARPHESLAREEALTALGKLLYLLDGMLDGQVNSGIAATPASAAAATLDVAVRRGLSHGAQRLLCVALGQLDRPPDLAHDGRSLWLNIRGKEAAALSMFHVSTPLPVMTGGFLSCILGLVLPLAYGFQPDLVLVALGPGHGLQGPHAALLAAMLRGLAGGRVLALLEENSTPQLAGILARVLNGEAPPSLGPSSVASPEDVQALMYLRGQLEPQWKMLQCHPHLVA
Method in brief: as §1

[12] = target: Histone deacetylase 11 (Homo sapiens, UniProt Q96DB2); assay: Inhibition of human recombinant N-terminal Streptavidin2-tagged HDAC11 (1 to 347 residues) expressed in baculovirus infected insect cells using Boc-Lys(TFA)-AMC as substrate after 60 mins by fluorescence assay
Method in brief: as §1

[13] = target: T1, Heat shock protein HSP90 (Homo sapiens) (UniProt P07900+P08238); assay: Inhibition of HSP90 in human H1975 cells assessed as induction of HSP70 expression by Western blot analysis; format: cell-based
Method in brief: (§2)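 H1975 cells given DMSO or 0.1-3 μM compound for 24 h, or 1 μM for varying times. HSP70 and HSP90 client proteins detected by Western blot of whole-cell lysates, with GAPDH as internal control. Repeated in at least three independent experiments.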

[14] = target: T1, Heat shock protein HSP90 (Homo sapiens); assay: Inhibition of HSP90 in human H1975 cells assessed as downregulation of EGFR protein level by Western blot analysis; format: cell-based
Method in brief: as §2

[15] = target: T1, Heat shock protein HSP90 (Homo sapiens); assay: Inhibition of HSP90 in human H1975 cells assessed as downregulation of SRC protein level by Western blot analysis; format: cell-based
Method in brief: as §2

[16] = target: T1, Heat shock protein HSP90 (Homo sapiens); assay: Inhibition of HSP90 in human H1975 cells assessed as downregulation of FAK protein level by Western blot analysis; format: cell-based
Method in brief: as §2

[17] = target: T1, Heat shock protein HSP90 (Homo sapiens); assay: Inhibition of HSP90 in human H1975 cells assessed as downregulation of Rb protein level by Western blot analysis; format: cell-based
Method in brief: as §2

[18] = target: T2, Histone deacetylase (Homo sapiens) (UniProt Q13547+O15379+Q9UBN7+Q92769+Q9UQL6+Q8WUI4+Q9BY41+Q96DB2+P56524+Q9UKV0+Q969S8); assay: Inhibition of HDAC in human H1975 cells assessed as alpha tubulin acetylation after 24 hrs by Western blot analysis; format: cell-based
Method in brief: (§3)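 Whole-cell lysates from H1975 cells after 24 h culture with compound at the indicated concentrations. Acetylated α-tubulin and acetylated histone H3 detected by immunoblot: SDS-PAGE, PVDF transfer, primary antibody overnight at 4°C, HRP secondary, ECL. Repeated at least three times.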

[19] = target: T2, Histone deacetylase (Homo sapiens); assay: Inhibition of HDAC in human H1975 cells assessed as Histone H3 acetylation after 24 hrs by Western blot analysis; format: cell-based
Method in brief: as §3

[20] = tested on: NCI-H1975; assay: Induction of apoptosis in human NCI-H1975 cells assessed as activation of caspase 8 at 0.1 to 3 uM measured after 48 hrs immunoblot analysis; format: functional, cell-based
Method in brief: (§4)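 H1975 cells cultured with compound at the indicated concentrations for 48 h, then immunoblotted with the indicated antibodies. Lysis buffer was ice-cold RIPA-type with phosphatase and protease inhibitors, 30 min on ice. Proteins separated on 8-15% SDS-PAGE, transferred to PVDF, primary antibody overnight at 4°C, HRP secondary 1 h at room temperature, ECL detection.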

[21] = tested on: NCI-H1975; assay: Induction of apoptosis in human NCI-H1975 cells assessed as activation of caspase 9 at 0.1 to 3 uM measured after 48 hrs immunoblot analysis; format: functional, cell-based
Method in brief: as §4

[22] = tested on: NCI-H1975; assay: Induction of apoptosis in human NCI-H1975 cells assessed as activation of PARP at 0.1 to 3 uM measured after 48 hrs immunoblot analysis; format: functional, cell-based
Method in brief: as §4

[23] = tested on: NCI-H1975; assay: Induction of apoptosis in human NCI-H1975 cells assessed as activation of gamma H2AX at 0.1 to 3 uM measured after 48 hrs immunoblot analysis; format: functional, cell-based
Method in brief: as §4

[24] = tested on: NCI-H1975; assay: Inhibition of IFNgamma-induced PD-L1 expression in human NCI-H1975 cells assessed as reduction in PD-L1 expression incubated for 48 hrs by Western blot analysis; format: functional, cell-based
Method in brief: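 H1975 cells exposed to IFN-γ 20 ng/ml alone or together with compound at the indicated concentrations for 48 h. Lysates run on 10% reducing SDS-PAGE and transferred to nitrocellulose. Blocked in 5% milk/PBST, probed with mouse anti-PD-L1 for 1 h, HRP goat anti-mouse detected by ECL. β-actin used as loading control.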

[25] = tested on: NCI-H1975; assay: Inhibition of PD-L1 cell surface expression in IFNgamma-stimulated human NCI-H1975 cells at 0.74 uM after 48 hrs by FITC staining based FACScan flow cytometry analysis; format: functional
Method in brief: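 Cells seeded at 3.2×10^5/well and treated with IFN-γ 20 ng/ml with or without compound for 48 h. Then 3×10^5 cells stained with mouse anti-PD-L1 5 µg/ml for 1 h, followed by FITC goat anti-mouse IgG for 1 h, in PBS/0.05% BSA. FITC mean fluorescence intensity measured by FACScan and expressed relative to untreated cells. Mean ± S.D. of three independent experiments.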

Compound	GI50 [1]	IC50 [2]	IC50 [3]	IC50 [4]	IC50 [5]	IC50 [6]	IC50 [7]	IC50 [8]	IC50 [9]	IC50 [10]	IC50 [11]	IC50 [12]	inhibition [13]	inhibition [14]	inhibition [15]	inhibition [16]	inhibition [17]	inhibition [18]	inhibition [19]	Activity [20]	other results
CC(C)c1cc(C(=O)N(C)c2ccc(NC(=O)CCCCCCC(=O)NO)cc2)c(O)cc1O	0.83 µM	0.195 µM	0.153 µM	1.31 µM	1.19 µM	> 10 µM	7.86 µM	0.04 µM	0.422 µM	> 10 µM	2.67 µM	3.61 µM	Active	Active	Active	Active	Active	Dose-dependent effect	Dose-dependent effect	Active	Activity [21]: Active; Activity [22]: Active; Activity [23]: Active; inhibition [24]: Dose-dependent effect; inhibition [25]: Active
CC(C)c1cc(C(=O)N(C)c2ccc(NC(=O)CCCCCCCC(=O)NO)cc2)c(O)cc1O	1.06 µM	0.361 µM	0.0772 µM	6.06 µM	4.91 µM	> 10 µM	5.41 µM	0.316 µM	3.41 µM	> 10 µM	> 10 µM	1.89 µM	Active	Active	Active	Active	Active	Dose-dependent effect	Dose-dependent effect	Active	Activity [21]: Active; Activity [22]: Active; Activity [23]: Active; inhibition [24]: Dose-dependent effect; inhibition [25]: Active
